Rows were chosen to be rich in hits. Some 3.1% of all compounds tested hit in one or more screens of this group.
KCNK3 block = human KCNK3 channel inhibition, primary screen; AID 602410; B-score at 10 µM; hit rate 0.84% among 340,000; CHO-KCNK3 thallium flux, FluxOR fluorescence; hits give low values; O14649;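 active = B-score under library mean minus 4 SD, starting fluorescence ratio at most library mean plus 5 SD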;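 note: more negative B-score means stronger inhibition of thallium flux through KCNK3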
KCNQ1 block = human KCNQ1 channel inhibition | CHO-K1 KCNQ1, FluxOR thallium flux fluorescence; hits give high values | P51787 | hit rate 1.3% among 310,000 | B-score at 10 µM | AID 2642;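 active = compounds whose thallium flux B-score, printed positive for inhibition, exceeds three library SD while starting fluorescence stays within three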;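 note: channel opened by potassium depolarization with thallium stimulus after 20 min compound exposure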
KCNQ1 act = potentiators or activators of human KCNQ1 potassium channel; AID 2648; B-score at 10 µM; CHO-K1 KCNQ1, thallium flux FluxOR fluorescence; hits give high values; P51787; hit rate 0.35% among 310,000;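 active = fluorescence ratio B-score, a plate-corrected score, at least three library SD, with initial intensity B-score within 5 SD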
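System: CHO-K1 cells stably expressing KCNQ1 / Medium: assay buffer for compound exposure, DMSO matched across wells / Reagent: thallium- and potassium-containing depolarizing buffer / Compound: one concentration, matched DMSO / Incubation: 20 min compound pretreatment at room temperature / Measured by: kinetic FluxOR fluorescence, 10 s baseline plus 110 s post-stimulus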
hERG rescue = compounds protecting human hERG from proarrhythmic drug block. Q12809. CHO-hERG, FluxOR thallium flux, dofetilide IC70 present. activation (rescue from dofetilide block), less the hit threshold, % at 10 µM. hit rate 0.51% among 310,000. AID 1511;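 active = activation above the mean of controls blocked by dofetilide plus 5 SD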;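 note: thallium influx through hERG after potassium depolarization seen as dye fluorescence rise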
KCNK9 block = human KCNK9 channel inhibition; hit rate 1.2% among 310,000; B-score at 10 µM; HEK293 KCNK9, FluxOR thallium flux fluorescence; hits give low values; Q9NPC2;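 active = ratio B-score over 3 SD below the library mean, with starting fluorescence within 5 SD of its mean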;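 note: negative B-score means less thallium flux so channel inhibition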
Target sequence (Q9NPC2 whole entry, looked up): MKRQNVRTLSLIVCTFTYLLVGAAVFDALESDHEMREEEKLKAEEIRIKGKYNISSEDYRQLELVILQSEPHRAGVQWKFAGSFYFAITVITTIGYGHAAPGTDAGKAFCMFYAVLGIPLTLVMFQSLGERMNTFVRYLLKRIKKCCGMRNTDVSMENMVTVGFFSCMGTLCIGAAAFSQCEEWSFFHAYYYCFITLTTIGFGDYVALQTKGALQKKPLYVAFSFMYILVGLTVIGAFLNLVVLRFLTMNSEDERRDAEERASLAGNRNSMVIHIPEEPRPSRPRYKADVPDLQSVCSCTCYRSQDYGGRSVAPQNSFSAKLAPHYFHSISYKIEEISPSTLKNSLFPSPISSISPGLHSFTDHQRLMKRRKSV
KCNK9 block conf = confirmation of human KCNK9 potassium channel inhibitors; shares compounds with KCNK9 block; HEK293 KCNK9 cells, FluxOR thallium flux fluorescence; inhibition, % at 10 µM; hit rate 43% among 4,900; AID 492992;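 active = thallium signal inhibited by more than 5 SD of the compound-free buffer control wells, on both duplicate plates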;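 note: 0% = assay buffer control wells without compound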
Kir21 sel = selectivity of KCNK9 modulators against mouse Kir2.1 | inhibition, % at 10 µM | hit rate 4% among 4,900 | Kir2.1 cells, FluxOR thallium flux fluorescence | shares compounds with KCNK9 block | AID 492993;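 active = thallium signal drop more than 5 SD beyond the mean of the no-compound control wells, seen in both duplicate plates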;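 note: signal is fluorescence rise after thallium addition divided by baseline fluorescence; plate controls were assay buffer only for no effect and full block by chlorpromazine control for full effect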
HEK293 Tl ctr = second counter-screen for KCNK9 modulators: effect in non-induced cells | hit rate 40% among 4,900 | inhibition, % at 10 µM | AID 492997 | non-induced KCNK9-HEK293, FluxOR thallium flux | shares compounds with KCNK9 block;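 active = thallium signal drop beyond 5 SD of the untreated control mean, on both duplicate plates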;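 note: plate controls were buffer only IC0 wells for no effect and SID17386958 at its maximal inhibitory level for full effect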
The depositor's hits bear a star; i = inactive; x = not tested or not shown.

SMILES	KCNK3 block	KCNQ1 block	KCNQ1 act	hERG rescue	KCNK9 block	KCNK9 block conf	Kir21 sel	HEK293 Tl ctr
Cc1cccc(-c2nc(CSCC(=O)NCc3cccs3)c(C)o2)c1	i	i	i	-14.7	i	i	i	i
CCOC(=O)C1(CC2CC2)CCN(Cc2ccc3cccc(F)c3n2)CC1	i	i	i	-5.9	i	i	i	i
Nc1c(S(=O)(=O)c2cccs2)c2nc3ccccc3nc2n1Cc1ccc2c(c1)OCO2	i	i	i	-3.0	-12*	31.5%*	i	40.0%*
O=C(c1cc([N+](=O)[O-])ccc1Cl)N1c2ccccc2Sc2ccccc21	i	i	i	-11.9	-11.7*	61.0%*	i	45.0%*
N#CC1=C(N)NC(SCc2ccccc2)=C(C#N)C12CCCCC2	i	i	i	-36.8	i	x	x	x
Cc1cccc(NC(=O)C23CCC(C)(C2Br)C3(C)C)c1 (stereo not given)	i	i	i	-8.7	i	i	i	i
O=C(CNC(=O)c1ccc(Br)o1)NNC(=O)c1ccccc1O	i	i	i	-3.7	i	x	x	x
COc1ccccc1NC(=S)NC(=O)Cc1ccccc1	i	i	i	-3.1	i	x	x	x
O=C(Cc1coc2ccc3ccccc3c12)NC1CCCc2ccccc21 (stereo not given)	i	i	i	-8.7	-11*	66.0%*	i	36.5%*
CCOC(=S)SCc1cn2cccc(C)c2n1	i	i	i	-11.8	i	x	x	x
COc1ccc(-c2[nH]n(-c3ccc([N+](=O)[O-])cc3)c(=O)c2C=NCc2ccc(F)cc2)cc1	i	i	i	-8.1	i	x	x	x
O=[N+]([O-])c1ccccc1-c1ccc(C(=S)N2CCN(c3ccccc3)CC2)o1	i	i	i	-5.7	i	i	i	i
Cc1sc2nc(CSc3ccccc3)nc(N3CCOCC3)c2c1C	i	i	i	-12.0	i	i	i	32.5%*
Cc1ccc(S(=O)(=O)n2nccc2-c2c(-c3ccc(Cl)cc3)noc2C)cc1	i	i	i	-7.4	-11.7*	i	i	36.5%*
Cc1cccc(N=Nc2c(C)nn(-c3ccccc3)c2N)c1C	i	i	i	-4.6	-9.34*	33.5%*	i	i
N#Cc1nc(Cc2ccccc2)oc1N1CCC(Cc2ccccc2)CC1	i	i	i	-7.2	i	i	i	i
COCCN1C(=O)/C(=C/c2ccc(OCc3ccc(C(=O)O)cc3)c(OC)c2)SC1=Nc1ccccc1	i	i	i	-33.0	i	i	i	i
CCC1COC(c2cccn2Cc2ccccc2Cl)=N1 (stereo not given)	i	i	i	-5.9	i	x	x	x
Cc1cc(C)n2nc(C(=O)OCC(=O)Nc3ccc(F)cc3F)nc2n1	i	i	i	-8.6	i	x	x	x
CCOc1ccc2[nH]c(=O)c(CN(CCc3ccccc3)C(=O)N3CCOCC3)cc2c1	i	i	i	-4.9	i	x	x	x
Cc1ccc(CNC(=O)c2ccc(N3CCC4(CC3)CC(c3ccccc3)=NO4)c([N+](=O)[O-])c2)cc1	i	i	i	-13.1	i	x	x	x
O=c1c(CN2CCN(c3cccc(Cl)c3)CC2)coc2c(Cl)cc(Cl)cc12	i	i	i	-11.2	i	i	i	i
Cc1ccc(C(=O)Nc2nc(-c3ccccn3)cs2)o1	i	i	i	-6.6	i	x	x	x
O=C(C1=COCCO1)N1CCN(S(=O)(=O)c2cccc(F)c2)CC1	i	x	x	x	x	x	x	x
Cc1ccc(S(=O)(=O)N2CCN(C(=O)c3cc(C4CC4)nc4c3cnn4C(C)C)CC2)cc1	i	x	x	x	x	x	x	x
SMILES	KCNK3 block	KCNQ1 block	KCNQ1 act	hERG rescue	KCNK9 block	KCNK9 block conf	Kir21 sel	HEK293 Tl ctr
CC1CCN(C(=O)CSc2ccc(-c3ccccc3)nn2)CC1	i	i	i	-7.4	i	x	x	x
CCOc1ccc(C=NNC(=O)c2cccc3ccccc23)cc1OCC	i	x	x	x	x	x	x	x
Cc1c(C(N)=O)c(-c2ccccc2)nn1-c1ccccc1	i	i	i	-7.2	i	x	x	x
CCOc1ccc(CN(C)Cc2cc(=O)oc3c(C)c(C)ccc23)cc1OC	i	x	x	x	x	x	x	x
COc1cc(OC)c(NC(=O)CCCNC(=O)Cn2cnc3sc(C)c(C)c3c2=O)cc1Cl	i	i	i	-6.2	i	x	x	x
CN(Cc1ccccc1)C(=O)c1ccc(NC(=O)c2ccccc2)cc1	i	i	i	-14.8	i	x	x	x
CCOC(=O)N/N=C/c1cc(C)n(-c2ccccc2)c1C	i	i	i	-14.5	i	x	x	x
COc1cccc(N2CCN(c3ccc4nnc(CCC(=O)Nc5ccccn5)n4n3)CC2)c1	i	i	i	-11.7	i	x	x	x
Cc1ccc(NS(=O)(=O)c2cccc(C(=O)NCCc3c[nH]c4ccccc34)c2)c(C)c1	i	i	i	-16.8	i	i	i	27.0%*
CN(C)CCn1c(=O)n(-c2cccc(Cl)c2)c(=O)c2c3c(sc21)CCCCC3	i	i	i	-12.5	i	i	i	i
C=CCn1c(=O)c(C(=O)Nc2ccc(C)cn2)c(O)c2ccccc21	i	i	i	-5.0	i	x	x	x
Cc1ccc(NC(=O)CNCC2CCCCC2)cc1S(=O)(=O)N(C)C	i	i	i	-8.0	i	x	x	x
COc1cccc(NC(=O)C(Sc2nnc(Nc3ccccc3C)s2)c2ccccc2)c1 (stereo not given)	i	i	i	-6.8	-9.09*	i	i	38.5%*
COc1cccc(/C(C#N)=C/c2c(-c3ccc(Cl)cc3)nc3c(C)cccn23)c1	i	8*	i	-5.9	-8.91*	58.0%*	i	38.0%*
Cc1nc(NC(=O)c2ccccc2)sc1C1(C)CC(c2c(Cl)cccc2Cl)=NO1 (stereo not given)	i	i	i	-17.0	-9.81*	55.0%*	i	36.0%*
